Source: ChEMBL document CHEMBL1122346, “Antihypertensive activity of 6-arylpyrido[2,3-d]pyrimidin-7-amine derivatives. 2. 7-Acyl amide analogues” (J Med Chem, 1983)
Values after ≈ are worked out from the molar mass of the structure shown. Values belong to the compound of their own block, whether it stands above or below them.

Assays:
Rattus norvegicus [1] = test: Antihypertensive activity rating in conscious SHR after 2 hr post dose at 50 mg/kg (po); Range 20-30%; type: functional
Rattus norvegicus [2] = species on record: Rattus norvegicus; test: Maximum percent decrease in blood pressure in SHR ( hour post dose in parentheses); type: functional
Rattus norvegicus [3] = test: Antihypertensive activity rating in conscious SHR after 10 hr post dose at 50 mg/kg (po); Range 20-30%; type: functional
Rattus norvegicus [4] = test: Antihypertensive activity rating in conscious SHR after 18 hr post dose at 50 mg/kg (po); Range 20-30%; type: functional
Rattus norvegicus [5] = test: Antihypertensive activity rating in conscious SHR after 24 h post dose at 10 mg/kg (po); Range 10-20%; type: functional
Rattus norvegicus [6] = test: Antihypertensive activity rating in conscious SHR after 24 h post dose at 50 mg/kg (po); Range 20-30%; type: functional
Rattus norvegicus [7] = test: Antihypertensive activity rating in conscious SHR after 10 hr post dose at 10 mg/kg (po); 0=No significant reduction; type: functional
Rattus norvegicus [8] = test: Antihypertensive activity rating in conscious SHR after 2 hr post dose at 10 mg/kg (po); 0=No significant reduction; type: functional
Rattus norvegicus [9] = test: Antihypertensive activity in conscious spontaneously hypertensive rats 24 hr following 50 mg/kg p.o.; No significant reduction.; type: functional; conditions: route oral
Rattus norvegicus [10] = test: Antihypertensive activity in conscious spontaneously hypertensive rats 10 hr following 50 mg/kg p.o.; No significant reduction.; type: functional; conditions: route oral
Rattus norvegicus [11] = test: Antihypertensive activity rating in conscious SHR after 10 hr post dose at 10 mg/kg (po); Range 10-20%; type: functional
Rattus norvegicus [12] = test: Antihypertensive activity rating in conscious SHR after 10 hr post dose at 50 mg/kg (po); type: functional
Rattus norvegicus [13] = test: Antihypertensive activity rating in conscious SHR after 18 hr post dose at 50 mg/kg (po); type: functional
Rattus norvegicus [14] = test: Antihypertensive activity rating in conscious SHR after 2 hr post dose at 10 mg/kg (po); Range 10-20%; type: functional
Rattus norvegicus [15] = test: Antihypertensive activity rating in conscious SHR after 24 hr post dose at 50 mg/kg (po); Range 10-20%; type: functional
Rattus norvegicus [16] = test: Antihypertensive activity in conscious spontaneously hypertensive rats 10 hr following 50 mg/kg p.o.; Range 10-20%.; type: functional; conditions: route oral
Rattus norvegicus [17] = test: Antihypertensive activity in conscious spontaneously hypertensive rats 2 hr following 50 mg/kg p.o.; No significant reduction.; type: functional; conditions: route oral
Rattus norvegicus [18] = test: Antihypertensive activity rating in conscious SHR after 24 h post dose at 10 mg/kg (po); 0=No significant reduction; type: functional
Rattus norvegicus [19] = test: Antihypertensive activity rating in conscious SHR after 2 hr post dose at 50 mg/kg (po); Range 10-20%; type: functional
[20] = pKa value, measured in 67% of DMF; type: physicochemical; conditions: 67% DMF
Procedure, shortened: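 Dissociation constants were found by potentiometric titration in 67% N,N-dimethylformamide/water.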

[21] = Half-life measured in 1:1 ratio of MeOH and phosphate buffer at pH 7; Stable; type: ADME
Procedure, shortened: (§1)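 Hydrolytic stability was tested at room temperature on solutions of ca. 0.001-0.002%. Media were 0.1 N HCl (pH ~1.5), 50% MeOH/pH 7 phosphate buffer (pH ~8.0), and 50% MeOH/0.05 N aqueous NaOH (pH ~12.2). Changes in the UV spectrum were followed over 2 weeks.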

[22] = Half-life measured in 0.1 N HCl; type: ADME; procedure, shortened: as §1
[23] = Half-life measured in 1:1 ratio of MeOH and 0.1 N NaOH; type: ADME; conditions: 1:1 MeOH / 0.1 N NaOH; procedure, shortened: as §1
[24] = Solubility, determined in 0.1 N HCl; type: physicochemical; conditions: read-out: S
Procedure, shortened: (§2)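 Dissolved compound was quantified by UV absorption. For the pH 7 value, the acidic solution was brought to pH 7 to give the unprotonated base, the precipitate was removed, and the supernatant was assayed again by UV.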

[25] = Solubility, determined in phosphate buffer at pH 7; type: physicochemical; procedure, shortened: as §2
[26] = Half-life measured in 0.1 N HCl; Stable; type: ADME; conditions: buffer; procedure, shortened: as §1
Rattus norvegicus [27] = test: Antihypertensive activity rating in conscious SHR after 24-72 hr post dose at 10 mg/kg (po); Range 10-20%; type: functional
[28] = pKa value, measured in 67% DMF/water
Rattus norvegicus [29] = test: Antihypertensive activity rating in conscious SHR after 10 hr post dose at 10 mg/kg (po); Range 20-30%; type: functional
Rattus norvegicus [30] = test: Antihypertensive activity rating in conscious SHR after 2 hr post dose at 10 mg/kg (po); Range 20-30%; type: functional
Rattus norvegicus [31] = test: Antihypertensive activity rating in conscious SHR after 24 hr post dose at 50 mg/kg (po); 0=No significant reduction; type: functional

Compound: Cc1ncc2cc(-c3c(Cl)cccc3Cl)c(NC(=O)C(F)(F)F)nc2n1
- Activity rating (Rattus norvegicus [1]): 20%
- Decrease (Rattus norvegicus [2]): 23%
- Activity rating (Rattus norvegicus [3]): 20%
- Activity rating (Rattus norvegicus [4]): 20%

Compound: COCC(=O)Nc1nc2nc(C)ncc2cc1-c1c(Cl)cccc1Cl
- Activity rating (Rattus norvegicus [1]): 20%
- Activity rating (Rattus norvegicus [5]): 10%
- Activity rating (Rattus norvegicus [6]): 20%
- Decrease (Rattus norvegicus [2]): 29%
- Activity rating (Rattus norvegicus [7]): 0%
- Activity rating (Rattus norvegicus [3]): 20%
- Activity rating (Rattus norvegicus [8]): 0%

Compound: CC(=O)Nc1nc2nc(C)nc(C)c2cc1-c1c(Cl)cccc1Cl
- Activity rating (Rattus norvegicus [1]): 20%
- Activity rating (Rattus norvegicus [9]): 0%
- Decrease (Rattus norvegicus [2]): 20%
- Activity rating (Rattus norvegicus [10]): 0%

Compound: Cc1ncc2cc(-c3c(Cl)cccc3Cl)c(NC=O)nc2n1
- Activity rating (Rattus norvegicus [1]): 20%
- Activity rating (Rattus norvegicus [5]): 10%
- Decrease (Rattus norvegicus [2]): 33%
- Activity rating (Rattus norvegicus [11]): 10%
- Activity rating (Rattus norvegicus [12]): >30%
- Activity rating (Rattus norvegicus [13]): >30%
- Activity rating (Rattus norvegicus [14]): 10%

Compound: Cc1ncc2cc(-c3c(Cl)cccc3Cl)c(/N=C/N(C)C)nc2n1
- Activity rating (Rattus norvegicus [15]): 10%
- Decrease (Rattus norvegicus [2]): 17%
- Activity rating (Rattus norvegicus [16]): 10%
- Activity rating (Rattus norvegicus [17]): 0%

Compound: Cc1ncc2cc(-c3c(Cl)cccc3Cl)c(NC(=O)c3ccccc3F)nc2n1
- Activity rating (Rattus norvegicus [18]): 0%
- Activity rating (Rattus norvegicus [7]): 0%
- Activity rating (Rattus norvegicus [8]): 0%

Compound: Cc1ncc2cc(-c3c(Cl)cccc3Cl)c(NC(=O)CNC(=O)OCc3ccccc3)nc2n1
- Activity rating (Rattus norvegicus [19]): 10%
- Activity rating (Rattus norvegicus [18]): 0%
- Activity rating (Rattus norvegicus [15]): 10%
- Decrease (Rattus norvegicus [2]): 29%
- Activity rating (Rattus norvegicus [7]): 0%
- Activity rating (Rattus norvegicus [3]): 20%
- Activity rating (Rattus norvegicus [14]): 10%

- pKa [20]: 2.5
- T1/2 [21]: Stable
- half-life [22]: 204 min
- half-life [23]: 528 min
Compound: CC(=O)/N=c1/c(-c2c(Cl)cccc2Cl)cc2cnc(C)nc2n1C
- Activity rating (Rattus norvegicus [19]): 10%
- Activity rating (Rattus norvegicus [15]): 10%
- Decrease (Rattus norvegicus [2]): 17%
- Activity rating (Rattus norvegicus [10]): 0%

- solubility [24]: 14.6 mg/mL (≈ 40.2 mM)
- solubility [25]: 280 µg/mL (≈ 0.771 mM)
- pKa [20]: 4.2
- T1/2 [21]: Stable
- T1/2 [26]: Stable
- half-life [23]: 360 min
- pKa [28]: 11.3
Compound: COC(=O)Nc1nc2nc(C)ncc2cc1-c1c(Cl)cccc1Cl
- Activity rating (Rattus norvegicus [19]): 10%
- Activity rating (Rattus norvegicus [15]): 10%
- Activity rating (Rattus norvegicus [27]): 10%
- Decrease (Rattus norvegicus [2]): 29%
- Activity rating (Rattus norvegicus [11]): 10%

Compound: Cc1ncc2cc(-c3c(Cl)cccc3Cl)c(NC(=O)c3ccoc3)nc2n1
- Activity rating (Rattus norvegicus [5]): 10%
- Decrease (Rattus norvegicus [2]): 28%
- Activity rating (Rattus norvegicus [29]): 20%
- Activity rating (Rattus norvegicus [30]): 20%

Compound: Cc1ncc2cc(-c3c(Cl)cccc3Cl)c(NC(=O)c3ccccn3)nc2n1
- Activity rating (Rattus norvegicus [19]): 10%
- Activity rating (Rattus norvegicus [6]): 20%
- Activity rating (Rattus norvegicus [27]): 10%
- Decrease (Rattus norvegicus [2]): 29%
- Activity rating (Rattus norvegicus [11]): 10%
- Activity rating (Rattus norvegicus [3]): 20%

Compound: CNC(=O)Nc1nc2nc(C)ncc2cc1-c1c(Cl)cccc1Cl
- Activity rating (Rattus norvegicus [1]): 20%
- Activity rating (Rattus norvegicus [9]): 0%
- Decrease (Rattus norvegicus [2]): 26%
- Activity rating (Rattus norvegicus [16]): 10%

Compound: Cc1ncc2cc(-c3c(Cl)cccc3Cl)c(NC(=O)c3cccc(N(C)C)c3)nc2n1
- Activity rating (Rattus norvegicus [15]): 10%
- Decrease (Rattus norvegicus [2]): 15%
- Activity rating (Rattus norvegicus [16]): 10%
- Activity rating (Rattus norvegicus [17]): 0%

Compound: CCO/C(=N\C)Nc1nc2nc(C)ncc2cc1-c1c(Cl)cccc1Cl
- Activity rating (Rattus norvegicus [31]): 0%
- Decrease (Rattus norvegicus [2]): 10%
- Activity rating (Rattus norvegicus [10]): 0%
- Activity rating (Rattus norvegicus [17]): 0%

Compound: Cc1ncc2cc(-c3c(Cl)cccc3Cl)c(NC(=O)Cc3ccccc3)nc2n1
- Activity rating (Rattus norvegicus [19]): 10%
- Activity rating (Rattus norvegicus [15]): 10%
- Decrease (Rattus norvegicus [2]): 17%
- Activity rating (Rattus norvegicus [16]): 10%

Compound: Cc1ncc2cc(-c3c(Cl)cccc3Cl)c(NC(=O)c3ccccc3C)nc2n1
- Activity rating (Rattus norvegicus [15]): 10%
- Decrease (Rattus norvegicus [2]): 23%
- Activity rating (Rattus norvegicus [16]): 10%
- Activity rating (Rattus norvegicus [17]): 0%
